Test results as given in ChEMBL document CHEMBL3621152, “Highly Efficient Synthesis of 1,3-Dihydroxy-2-carboxycarbazole and Its Neuroprotective Effects” (ACS Med Chem Lett, 2015).
Each block holds one compound with its values, some of them ahead of it. Calls of active or inactive are those of the source. The rule behind the calls is not given here.

Assays:
[1] = tested on: MC65; experiment: Neuroprotective activity in human MC65 cells assessed as protection against tetracycline removal-induced toxicity at 0.3 uM incubated for 72 hrs by MTT method; assay type: functional, cell-based
Summary of the method: (§1)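 Aβ toxicity in MC65 cells (C99 expression induced by tetracycline removal) with compound present at the indicated concentrations under -TC conditions for 72 h; viability read by MTT assay.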

[2] = tested on: MC65; experiment: Neuroprotective activity in human MC65 cells assessed as protection against tetracycline removal-induced toxicity at 10 uM incubated for 72 hrs by MTT method; assay type: functional, cell-based; summary of the method: as §1
[3] = tested on: MC65; experiment: Effect on Abeta40 production in human MC65 cells at 0.1 to 1 uM incubated for 48 hrs under tetracycline removal condition by ELISA method; assay type: functional, cell-based
Summary of the method: (§2)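 MC65 human neuroblastoma cells, which conditionally express APP C-terminal fragment C99 under tetracycline suppression, treated under -TC conditions for 48 h; Aβ40 and Aβ42 measured in the collected medium by ELISA.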

[4] = tested on: MC65; experiment: Effect on Abeta42 production in human MC65 cells at 0.1 to 1 uM incubated for 48 hrs under tetracycline removal condition by ELISA method; assay type: functional, cell-based; summary of the method: as §2
[5] = target: T1, Amyloid-beta precursor protein (Homo sapiens, UniProt P05067); experiment: Inhibition of amyloid beta oligomerization in human MC65 cells assessed as small AbetaOs formation at 0.3 uM incubated for 48 hrs under tetracycline removal condition by Western blot method; assay type: cell-based
Summary of the method: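 MC65 cells incubated with compound under -TC conditions for 48 h; culture lysates analyzed by Western blot with 6E10 antibody for Aβ oligomers.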

[6] = target: T1, Amyloid-beta precursor protein; experiment: Inhibition of amyloid beta (1 to 42) (unknown origin) aggregation incubated for 48 hrs by Thioflavin-T Abeta aggregation assay
Summary of the method: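 Aβ42 (10 µM) incubated with compound at the indicated concentrations for 48 h; aggregation measured by thioflavin T assay; curcumin (10 µM) used as positive control.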

[7] = Antioxidant activity assessed as DPPH radical scavenging activity at 0.3 to 100 uM incubated for 30 mins at 37 degC; assay type: physicochemical; settings: 0.5 h
Summary of the method: (§3)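 Test compound or trolox incubated with DPPH (50 µM) in MeOH at 37 °C for 30 min at the indicated concentrations; radical scavenging read as absorbance at 517 nm.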

[8] = Antioxidant activity assessed as DPPH radical scavenging activity at 0.3 to 10 uM incubated for 30 mins at 37 degC; assay type: physicochemical; settings: 0.5 h; summary of the method: as §3
[9] = tested on: MC65; experiment: Neuroprotective activity in human MC65 cells assessed as protection against tetracycline removal-induced toxicity UP TO 10 uM incubated for 72 hrs by MTT method; assay type: functional, cell-based; settings: in the assay text read “UP TO 100 uM” for “UP TO 10 uM”; summary of the method: as §1

T1 sequence (P05067 whole entry): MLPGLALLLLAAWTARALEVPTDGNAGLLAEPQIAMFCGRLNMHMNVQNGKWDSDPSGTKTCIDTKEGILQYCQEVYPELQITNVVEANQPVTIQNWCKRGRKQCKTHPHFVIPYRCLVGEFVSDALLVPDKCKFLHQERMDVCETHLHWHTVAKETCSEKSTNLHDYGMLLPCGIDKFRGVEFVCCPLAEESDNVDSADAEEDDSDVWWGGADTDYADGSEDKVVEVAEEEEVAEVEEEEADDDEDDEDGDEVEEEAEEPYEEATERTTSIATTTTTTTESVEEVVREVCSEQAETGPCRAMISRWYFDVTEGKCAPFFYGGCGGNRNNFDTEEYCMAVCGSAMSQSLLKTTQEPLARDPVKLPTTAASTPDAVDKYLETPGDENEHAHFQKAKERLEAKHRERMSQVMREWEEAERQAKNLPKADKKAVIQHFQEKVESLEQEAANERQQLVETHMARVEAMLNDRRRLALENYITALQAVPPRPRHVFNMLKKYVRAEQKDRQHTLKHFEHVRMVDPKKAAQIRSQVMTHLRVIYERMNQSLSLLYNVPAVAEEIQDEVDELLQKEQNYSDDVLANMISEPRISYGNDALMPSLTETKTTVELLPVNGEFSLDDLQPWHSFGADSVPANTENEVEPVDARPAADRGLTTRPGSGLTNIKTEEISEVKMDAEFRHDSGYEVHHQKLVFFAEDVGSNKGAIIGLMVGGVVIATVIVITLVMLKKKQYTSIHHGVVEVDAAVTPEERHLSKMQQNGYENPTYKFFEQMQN

inhibition [5]: Active | IC50 [6]: 15 µM | inhibition [6]: Dose-dependent effect | Activity [7]: Active
Compound: O=C(O)c1c(O)cc2c([nH]c3ccccc32)c1O
Activity [1]: Active | Activity [2]: Active | Activity [3]: inactive | Activity [4]: inactive

Activity [8]: Active
Compound: Cc1c(C)c2c(c(C)c1O)CCC(C)(C(=O)O)O2 (stereo not given) [TROLOX]

Compound: O=C(O)c1c(O)cccc1O
Activity [9]: inactive
